Measured values reported in ChEMBL document CHEMBL1140925, “Nuclear factor-kappaB mediated inhibition of cytokine production by imidazoline scaffolds” (J Med Chem, 2009).
Active and inactive are the calls of the source. The calls are words filed in the database; no cut-off is given here.

Columns and labels:
Blood [1] = assay: Antiinflammatory activity in human whole blood assessed as inhibition of IL-1-beta-induced IL6 production preincubated 2 hrs before addition of IL1-beta measured after 18 hrs by ELISA; format: functional, tissue-based
Procedure, shortened: (§1)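 Human blood from donors with white count in the normal range, diluted 1:10 in RPMI-1640 with 10% FBS, penicillin and streptomycin. Aliquots were preincubated with vehicle (0.1% DMSO final) or compound at 10, 3, 1, 0.3 or 0.1 µM final for 2 h at 37 °C, 5% CO2. IL-1β (200 U/mL) was then added for 18 h, and plasma was collected and frozen. Cytokine was measured by ELISA.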

Blood [2] = assay: Antiinflammatory activity in human whole blood assessed as inhibition of IL-1-beta-induced TNFalpha production preincubated 2 hrs before addition of IL1-beta measured after 18 hrs by ELISA; format: functional, tissue-based; procedure, shortened: as §1
HeLa [3] = assay: Induction of NF-kappaB-mediated transcription expressed in human HeLa cells at 20 uM by luciferase reporter gene assay; format: cell-based
Procedure, shortened: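 Stably integrated NF-κB-luc HeLa cells, hygromycin-selected, were exposed to 20 µM imidazoline without TNF-α activation. Firefly luciferase was read after 8 h, and signal was normalized to the TNF-α activation control.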

HeLa [4] = assay: (§2) Inhibition of TNF-alpha-induced NF-kappaB-mediated transcription expressed in human HeLa cells preincubated for 30 mins before addition of TNFalpha measured after 8 hrs by luciferase reporter gene assay; format: cell-based
Procedure, shortened: (§3)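 HeLa/NF-κB-luc cells (5.0 × 10⁵ cells/mL) were grown 24 h, then switched to serum-free DMEM. They were pretreated 30 min at 37 °C with 0.05–20 µM imidazoline (1% DMSO vehicle), then stimulated with 25 ng/mL TNF-α for 8 h. Steady-Glo luminescence was normalized to TNF-α activation, and EC50 was taken from a variable-slope sigmoidal fit. Values are the mean of two independent experiments.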

[5] = as §2; format: cell-based; procedure, shortened: as §3
HeLa [6] = assay: Inhibition of TNF-alpha-induced NF-kappaB-mediated transcription expressed in human HeLa cells co-transfected with renilla luciferase-TK gene preincubated for 30 mins before TNFalpha challenge measured after 8 hrs by dual-glo luciferase reporter gene assay; format: cell-based
Procedure, shortened: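 HeLa cells were transiently cotransfected (lipofectamine 2000, 5–6 h) with 6×κB pNF-κB-luc and the pRL-TK Renilla control, then grown 24 h. They were pretreated 30 min with 0.312–20 µM (1% DMSO vehicle), then stimulated with 25 ng/mL TNF-α for 8 h at 37 °C. Dual-Glo firefly signal was normalized to Renilla luminescence.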

SMILES	IC50 (Blood [1]; Homo sapiens, Blood) [µM]	EC50 [5] [µM]	IC50 (Blood [1]) [µM]	IC50 (Blood [2]) [µM]	IC50 (Blood [2]; Homo sapiens, Blood) [µM]	Activity (Blood [1])	Activity (Blood [2])	logIC50 (Blood [2])	Activity (HeLa [3])	Activity (HeLa [4])	logEC50 (HeLa [4])	logIC50 (Blood [1])	logEC50 (HeLa [6])
c1ccc(CN2C(c3ccccc3)=N[C@@H](c3ccccc3)[C@H]2c2ccccc2)cc1 (racemic)	2.4	11				Dose-dependent effect	Dose-dependent effect	0.38	inactive	Dose-dependent effect	1.04		
c1ccc(Cn2c(-c3ccccc3)nc(-c3ccccc3)c2-c2ccccc2)cc1		27.7				Dose-dependent effect	Dose-dependent effect		inactive	Dose-dependent effect	1.44		
c1ccc(CN2C(c3ccccc3)=N[C@H](c3ccccc3)[C@H]2c2ccccc2)cc1 (racemic)	2.47	4.59				Dose-dependent effect	Dose-dependent effect	0.39	inactive	Dose-dependent effect	0.66		
O=C(O)[C@]1(c2ccccc2)N=C(c2ccccc2)N(Cc2ccccc2)[C@@H]1c1ccccc1 (racemic; 1) [listing 2 of 2 here]						Dose-dependent effect	Dose-dependent effect		inactive	Dose-dependent effect			
O=C(O)[C@]1(c2ccccc2)N=C(c2ccccc2)N(Cc2ccccc2)[C@@H]1c1ccccc1 (racemic; 2)									inactive	inactive			
CCOC(=O)[C@]1(c2ccccc2)N=C(c2ccccc2)N(Cc2ccccc2)[C@@H]1c1ccccc1 [listing 2 of 2 here]						Dose-dependent effect	Dose-dependent effect		inactive	Dose-dependent effect	0.209		
CCOC(=O)[C@]1(c2ccccc2)N=C(c2ccccc2)N(Cc2ccccc2)[C@@H]1c1ccccc1 (racemic)						Dose-dependent effect	Dose-dependent effect		inactive	Dose-dependent effect	0.4		0.67
O=C(OCc1ccccc1)[C@]1(c2ccccc2)N=C(c2ccccc2)N(Cc2ccccc2)[C@@H]1c1ccccc1 (racemic)		3.5			3.2	Dose-dependent effect	Dose-dependent effect	0.51	inactive	Dose-dependent effect	0.54	0.77	

More lines, main results first:

IC50 (Blood [1]; Homo sapiens, Blood) [µM]	EC50 [5] [µM]	IC50 (Blood [1]) [µM]	IC50 (Blood [2]) [µM]	IC50 (Blood [2]; Homo sapiens, Blood) [µM]	SMILES	Activity (Blood [1])	Activity (Blood [2])	logIC50 (Blood [2])	Activity (HeLa [3])	Activity (HeLa [4])	logEC50 (HeLa [4])	logIC50 (Blood [1])	logEC50 (HeLa [6])
	1.6	0.2	0.6		CCOC(=O)[C@]1(c2ccccc2)N=C(c2ccccc2)N(Cc2ccccc2)[C@@H]1c1ccccc1 [listing 1 of 2 here]								
	7.47			2.79	COC(=O)[C@]1(c2ccccc2)N=C(c2ccccc2)N(Cc2ccccc2)[C@@H]1c1ccccc1 (racemic)	Dose-dependent effect	Dose-dependent effect	0.4761	inactive	Dose-dependent effect	0.87	0.446	
0.583	2.9			0.7	CCOC(=O)[C@@]1(c2ccccc2)N=C(c2ccccc2)N(Cc2ccccc2)[C@H]1c1ccccc1	Dose-dependent effect	Dose-dependent effect		inactive	Dose-dependent effect	0.469		
11.9	26.2			> 20	NC(=O)[C@]1(c2ccccc2)N=C(c2ccccc2)N(Cc2ccccc2)[C@@H]1c1ccccc1 (racemic)	Dose-dependent effect		1.668	inactive	Dose-dependent effect	1.55	1.08	
> 20	0.95			> 20	O=C(O)[C@]1(c2ccccc2)N=C(c2ccccc2)N(Cc2ccccc2)[C@@H]1c1ccccc1 (racemic; 1) [listing 1 of 2 here]								
> 20	> 20				OC[C@]1(c2ccccc2)N=C(c2ccccc2)N(Cc2ccccc2)[C@@H]1c1ccccc1 (racemic)	Dose-dependent effect		1.29	inactive	Dose-dependent effect			
